According to ChEMBL document CHEMBL1687714, “Genetic analysis of fenhexamid-resistant field isolates of the phytopathogenic fungus Botrytis cinerea” (Antimicrob Agents Chemother, 2008):
Values after ≈ are worked out from the molar mass of the structure shown. Active and inactive are the calls of the source. The calls are words filed in the database; no cut-off is given here.

Legend:
Format in all cases: functional, organism-based
Botrytis cinerea [1] = experiment: Antifungal activity against highly fenhexamid-resistant Botrytis cinerea MK3-9 assessed as inhibition of germ tube elongation after 24 hrs; details: MK3-9, 24 h
Botrytis cinerea [2] = experiment: Antifungal activity against highly fenhexamid-resistant Botrytis cinerea MK5-14 assessed as inhibition of germ tube elongation after 24 hrs; details: MK5-14, 24 h
Botrytis cinerea [3] = experiment: Antifungal activity against moderately to slightly fenhexamid-resistant Botrytis cinerea 05-1.27 assessed as inhibition of germ tube elongation after 24 hrs; details: 05-1.27, 24 h
Botrytis cinerea [4] = experiment: Antifungal activity against moderately to slightly fenhexamid-resistant Botrytis cinerea 202 assessed as inhibition of germ tube elongation after 24 hrs; details: Botrytis cinerea, 202, 24 h
Botrytis cinerea [5] = experiment: Antifungal activity against moderately to slightly fenhexamid-resistant Botrytis cinerea 286 assessed as inhibition of germ tube elongation after 24 hrs; details: Botrytis cinerea, 286, 24 h
Botrytis cinerea [6] = experiment: Antifungal activity against moderately to slightly fenhexamid-resistant Botrytis cinerea 453a assessed as inhibition of germ tube elongation after 24 hrs
Botrytis cinerea [7] = experiment: Antifungal activity against moderately to slightly fenhexamid-resistant Botrytis cinerea 453b assessed as inhibition of germ tube elongation after 24 hrs
Botrytis cinerea [8] = experiment: Antifungal activity against fenhexamid-senistive Botrytis cinerea B05.10 assessed as inhibition of mycelium growth measured over 5 days; details: B05.10, 120 h
Botrytis cinerea [9] = experiment: Antifungal activity against highly fenhexamid-resistant Botrytis cinerea 1837 assessed as inhibition of mycelium growth measured over 5 days; details: Botrytis cinerea, 1837, 120 h
Botrytis cinerea [10] = experiment: Antifungal activity against highly fenhexamid-resistant Botrytis cinerea 05-190 assessed as inhibition of mycelium growth measured over 5 days; details: 05-190, 120 h
Botrytis cinerea [11] = experiment: Antifungal activity against highly fenhexamid-resistant Botrytis cinerea 05-221 assessed as inhibition of mycelium growth measured over 5 days; details: 05-221, 120 h
Botrytis cinerea [12] = experiment: Antifungal activity against highly fenhexamid-resistant Botrytis cinerea 05-PV Reims assessed as inhibition of mycelium growth measured over 5 days; details: 120 h
Botrytis cinerea [13] = experiment: Antifungal activity against highly fenhexamid-resistant Botrytis cinerea 118 assessed as inhibition of mycelium growth measured over 5 days; details: Botrytis cinerea, 118, 120 h
Botrytis cinerea [14] = experiment: Antifungal activity against highly fenhexamid-resistant Botrytis cinerea 223a assessed as inhibition of mycelium growth measured over 5 days; details: 120 h
Botrytis cinerea [15] = experiment: Antifungal activity against highly fenhexamid-resistant Botrytis cinerea 223b assessed as inhibition of mycelium growth measured over 5 days; details: 120 h
Botrytis cinerea [16] = experiment: Antifungal activity against highly fenhexamid-resistant Botrytis cinerea 264 assessed as inhibition of mycelium growth measured over 5 days; details: Botrytis cinerea, 264, 120 h
Botrytis cinerea [17] = experiment: Antifungal activity against highly fenhexamid-resistant Botrytis cinerea 379a assessed as inhibition of mycelium growth measured over 5 days; details: 120 h
Botrytis cinerea [18] = experiment: Antifungal activity against highly fenhexamid-resistant Botrytis cinerea 506a assessed as inhibition of mycelium growth measured over 5 days; details: 120 h
Botrytis cinerea [19] = experiment: Antifungal activity against highly fenhexamid-resistant Botrytis cinerea 533 assessed as inhibition of mycelium growth measured over 5 days; details: Botrytis cinerea, 533, 120 h
Botrytis cinerea [20] = experiment: Antifungal activity against moderately to slightly fenhexamid-resistant Botrytis cinerea 05-1.27 assessed as inhibition of mycelium growth measured over 5 days; details: 05-1.27, 120 h
Botrytis cinerea [21] = experiment: Antifungal activity against moderately to slightly fenhexamid-resistant Botrytis cinerea 57 assessed as inhibition of mycelium growth measured over 5 days; details: Botrytis cinerea, 57, 120 h
Botrytis cinerea [22] = experiment: Antifungal activity against moderately to slightly fenhexamid-resistant Botrytis cinerea 202 assessed as inhibition of mycelium growth measured over 5 days; details: Botrytis cinerea, 202, 120 h
Botrytis cinerea [23] = experiment: Antifungal activity against moderately to slightly fenhexamid-resistant Botrytis cinerea 286 assessed as inhibition of mycelium growth measured over 5 days; details: Botrytis cinerea, 286, 120 h
Botrytis cinerea [24] = experiment: Antifungal activity against moderately to slightly fenhexamid-resistant Botrytis cinerea 452 assessed as inhibition of mycelium growth measured over 5 days; details: Botrytis cinerea, 452, 120 h
Botrytis cinerea [25] = experiment: Antifungal activity against moderately to slightly fenhexamid-resistant Botrytis cinerea 453a assessed as inhibition of mycelium growth measured over 5 days; details: 120 h
Botrytis cinerea [26] = experiment: Antifungal activity against moderately to slightly fenhexamid-resistant Botrytis cinerea 453b assessed as inhibition of mycelium growth measured over 5 days; details: 120 h
Botrytis cinerea [27] = experiment: Antifungal activity against HydR3 deficient Botrytis cinerea 453 harboring TELerg N369D mutant at 2 ug/ml relative to wild-type
How it was run: (§1)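 In the dominance test, the recipient strains 453b and 286 were transformed with different erg27 alleles. Spores of the transformants were grown on YSS medium containing fenhexamid at different concentrations and 50 µg ml–1 hygromycin B. Parental strains were grown without hygromycin. Growth was scored after 7 days at 21°C.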

Botrytis cinerea [28] = experiment: Antifungal activity against HydR3 deficient Botrytis cinerea 453 harboring TELerg F412I mutant at 2 ug/ml relative to wild-type; how it was run: as §1
Botrytis cinerea [29] = experiment: Antifungal activity against HydR3 deficient Botrytis cinerea 453 harboring TELerg N369D mutant at 5 ug/ml relative to wild-type; how it was run: as §1
Botrytis cinerea [30] = experiment: Antifungal activity against HydR3 deficient Botrytis cinerea 453 harboring TELerg F412I mutant at 5 ug/ml relative to wild-type; how it was run: as §1
Botrytis cinerea [31] = experiment: Antifungal activity against fenhexamid-senistive Botrytis cinerea SAS405 assessed as inhibition of germ tube elongation after 24 hrs; details: SAS405, 24 h
Botrytis cinerea [32] = experiment: Antifungal activity against highly fenhexamid-resistant Botrytis cinerea 1837 assessed as inhibition of germ tube elongation after 24 hrs; details: Botrytis cinerea, 1837, 24 h
Botrytis cinerea [33] = experiment: Antifungal activity against highly fenhexamid-resistant Botrytis cinerea 05-221 assessed as inhibition of germ tube elongation after 24 hrs; details: 05-221, 24 h
Botrytis cinerea [34] = experiment: Antifungal activity against highly fenhexamid-resistant Botrytis cinerea 05-PV Reims assessed as inhibition of germ tube elongation after 24 hrs
Botrytis cinerea [35] = experiment: Antifungal activity against highly fenhexamid-resistant Botrytis cinerea 118 assessed as inhibition of germ tube elongation after 24 hrs; details: Botrytis cinerea, 118, 24 h
Botrytis cinerea [36] = experiment: Antifungal activity against highly fenhexamid-resistant Botrytis cinerea 223b assessed as inhibition of germ tube elongation after 24 hrs
Botrytis cinerea [37] = experiment: Antifungal activity against highly fenhexamid-resistant Botrytis cinerea 264 assessed as inhibition of germ tube elongation after 24 hrs; details: Botrytis cinerea, 264, 24 h
Botrytis cinerea [38] = experiment: Antifungal activity against highly fenhexamid-resistant Botrytis cinerea 379a assessed as inhibition of germ tube elongation after 24 hrs
Botrytis cinerea [39] = experiment: Antifungal activity against highly fenhexamid-resistant Botrytis cinerea 379b assessed as inhibition of germ tube elongation after 24 hrs
Botrytis cinerea [40] = experiment: Antifungal activity against highly fenhexamid-resistant Botrytis cinerea 520b assessed as inhibition of germ tube elongation after 24 hrs
Botrytis cinerea [41] = experiment: Antifungal activity against highly fenhexamid-resistant Botrytis cinerea 533 assessed as inhibition of germ tube elongation after 24 hrs; details: Botrytis cinerea, 533, 24 h
Botrytis cinerea [42] = experiment: Antifungal activity against highly fenhexamid-resistant Botrytis cinerea MK3-31 assessed as inhibition of germ tube elongation after 24 hrs; details: MK3-31, 24 h
Botrytis cinerea [43] = experiment: Antifungal activity against highly fenhexamid-resistant Botrytis cinerea MK3-36 assessed as inhibition of germ tube elongation after 24 hrs; details: MK3-36, 24 h

With CC1(C(=O)Nc2ccc(O)c(Cl)c2Cl)CCCCC1 [FENHEXAMID] as the compound, how does the EC50 (Botrytis cinerea [1]) read?
Its EC50 is > 5 µg/mL.

What about the EC50 (Botrytis cinerea [2]) of the same compound?
Its EC50 is > 5 µg/mL.

What about the EC50 (Botrytis cinerea [3]) of the same compound?
The EC50 was 2.5 µg/mL (≈ 8.27 µM).

What about the EC50 (Botrytis cinerea [4]) of the same compound?
Its EC50 is 2 µg/mL (≈ 6.62 µM).

What about the EC50 (Botrytis cinerea [5]) of the same compound?
The EC50 was 4 µg/mL (≈ 13.2 µM).

And the EC50 (Botrytis cinerea [6])?
Its EC50 is 3 µg/mL (≈ 9.93 µM).

And the EC50 (Botrytis cinerea [7])?
The EC50 was 2 µg/mL (≈ 6.62 µM).

What about the EC50 (Botrytis cinerea [8]) of the same compound?
Its EC50 is < 0.03 µg/mL.

And the EC50 (Botrytis cinerea [9])?
Its EC50 is > 10 µg/mL.

And the EC50 (Botrytis cinerea [10])?
Its EC50 is > 10 µg/mL.

And the EC50 (Botrytis cinerea [11])?
Its EC50 is 7 µg/mL (≈ 23.2 µM).

And the EC50 (Botrytis cinerea [12])?
Its EC50 is > 10 µg/mL.

What about the EC50 (Botrytis cinerea [13]) of the same compound?
Its EC50 is > 10 µg/mL.

What about the EC50 (Botrytis cinerea [14]) of the same compound?
The EC50 was > 10 µg/mL.

What about the EC50 (Botrytis cinerea [15]) of the same compound?
Its EC50 is > 10 µg/mL.

And the EC50 (Botrytis cinerea [16])?
The EC50 was > 10 µg/mL.

And the EC50 (Botrytis cinerea [17])?
Its EC50 is > 10 µg/mL.

And the EC50 (Botrytis cinerea [18])?
Its EC50 is > 10 µg/mL.

And the EC50 (Botrytis cinerea [19])?
The EC50 was 10 µg/mL (≈ 33.1 µM).

What about the EC50 (Botrytis cinerea [20]) of the same compound?
The EC50 was 0.2 µg/mL (≈ 0.662 µM).

What about the EC50 (Botrytis cinerea [21]) of the same compound?
Its EC50 is < 0.3 µg/mL.

And the EC50 (Botrytis cinerea [22])?
Its EC50 is < 0.3 µg/mL.

What about the EC50 (Botrytis cinerea [23]) of the same compound?
The EC50 was 1.5 µg/mL (≈ 4.96 µM).

And the EC50 (Botrytis cinerea [24])?
Its EC50 is 1.5 µg/mL (≈ 4.96 µM).

What about the EC50 (Botrytis cinerea [25]) of the same compound?
The EC50 was 2 µg/mL (≈ 6.62 µM).

And the EC50 (Botrytis cinerea [26])?
The EC50 was 1.5 µg/mL (≈ 4.96 µM).

And the Activity (Botrytis cinerea [27])?
The Activity was “inactive”.

And the Activity (Botrytis cinerea [28])?
The Activity was “inactive”.

And the Activity (Botrytis cinerea [29])?
The Activity was “inactive”.

And the Activity (Botrytis cinerea [30])?
Its Activity is “inactive”.

What about the EC50 (Botrytis cinerea [31]) of the same compound?
Its EC50 is < 0.1 µg/mL.

What about the EC50 (Botrytis cinerea [32]) of the same compound?
The EC50 was > 10 µg/mL.

And the EC50 (Botrytis cinerea [33])?
Its EC50 is > 10 µg/mL.

What about the EC50 (Botrytis cinerea [34]) of the same compound?
The EC50 was > 10 µg/mL.

And the EC50 (Botrytis cinerea [35])?
The EC50 was > 10 µg/mL.

And the EC50 (Botrytis cinerea [36])?
Its EC50 is > 10 µg/mL.

And the EC50 (Botrytis cinerea [37])?
Its EC50 is > 10 µg/mL.

And the EC50 (Botrytis cinerea [38])?
Its EC50 is > 10 µg/mL.

And the EC50 (Botrytis cinerea [39])?
Its EC50 is > 10 µg/mL.

What about the EC50 (Botrytis cinerea [40]) of the same compound?
Its EC50 is 8 µg/mL (≈ 26.5 µM).

What about the EC50 (Botrytis cinerea [41]) of the same compound?
Its EC50 is > 10 µg/mL.

And the EC50 (Botrytis cinerea [42])?
Its EC50 is > 5 µg/mL.

What about the EC50 (Botrytis cinerea [43]) of the same compound?
The EC50 was > 5 µg/mL.
